Data from ChEMBL document CHEMBL2412970, “Synthesis and anticancer activity of 2,4-disubstituted furo[3,2-b]indole derivatives” (Eur J Med Chem, 2013).
Calls of active or inactive are those of the source. No cut-off for these calls is given here.

Tests used:
A498 [1] = test: Cell cycle arrest in human A498 cells assessed as accumulation at sub-G1 phase at 0.5 uM after 24 hrs by propidium iodide staining-based flow cytometry (reference value: 0.10 +/- 0.07%); format: functional
NCI-H23 = test: Cytotoxicity against human NCI-H23 cells after 48 hrs by sulforhodamine B assay; format: functional; details: NCI-H23, 48 h
SK-MEL-5 = test: Cytotoxicity against human SK-MEL-5 cells after 48 hrs by sulforhodamine B assay; format: functional; details: SK-MEL-5, 48 h
A498 [2] = test: Cell cycle arrest in human A498 cells assessed as accumulation at G2/M phase at 0.5 uM by propidium iodide staining-based flow cytometry; format: functional; details: TDE = time-dependent effect
HCT-15 = test: Cytotoxicity against human HCT15 cells after 48 hrs by sulforhodamine B assay; format: functional; details: HCT-15, 48 h
OVCAR-5 = test: Cytotoxicity against human OVCAR5 cells after 48 hrs by sulforhodamine B assay; format: functional; details: OVCAR-5, 48 h
SW-620 = test: Cytotoxicity against human SW620 cells after 48 hrs by sulforhodamine B assay; format: functional; details: SW-620, 48 h
MOLT-4 = test: Cytotoxicity against human MOLT4 cells after 48 hrs by sulforhodamine B assay; format: functional; details: MOLT-4, 48 h
SNB-19 = test: Cytotoxicity against human SNB19 cells after 48 hrs by sulforhodamine B assay; format: functional; details: SNB-19, 48 h
A498 [3] = test: Cell cycle arrest in human A498 cells assessed as accumulation at S phase at 0.5 uM after 24 hrs by propidium iodide staining-based flow cytometry (reference value: 15.92 +/- 0.03%); format: functional
Detroit 551 = test: Cytotoxicity against human Detroit 551 cells after 48 hrs by MTT assay; format: cell-based; details: Detroit 551, 48 h
[4] = Cytotoxicity against human EKVX cells after 48 hrs by sulforhodamine B assay; format: functional
A498 [5] = test: Antitumor activity against human A498 cells xenografted in BALB/cAnN.Cg-Foxn1nu/CrlNarl nude mouse assessed as suppression of tumor growth at 60 mg/kg/day, ip qd administered 5 times a week for 28 days measured every 7 days relative to control; format: functional; details: route intraperitoneal, read-out: TGI
In short: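 Male nude mice (18–20 g, 4–6 weeks) were inoculated subcutaneously with A498 cells, 2 × 10⁶ per mouse in 0.1 mL PBS. Once tumors reached 100 mm³, mice were randomized and given ip doses of 30 or 60 mg/kg, 5 times per week for 4 weeks. Body weight and tumor size were recorded every 7 days over 28 days. Volume = 1/2 ([…]).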

NCI-H226 = test: Cytotoxicity against human NCI-H226 cells after 48 hrs by sulforhodamine B assay; format: functional; details: NCI-H226, 48 h
HT-29 = test: Cytotoxicity against human HT-29 cells after 48 hrs by sulforhodamine B assay; format: functional; details: HT-29, 48 h
T47D = test: Cytotoxicity against human T47D cells after 48 hrs by sulforhodamine B assay; format: functional
A498 [6] = test: Cytotoxicity against human A498 cells after 48 hrs by MTT assay; format: functional, cell-based
Hs-578T = test: Cytotoxicity against human Hs578T cells after 48 hrs by sulforhodamine B assay; format: functional
A498 [7] = test: Induction of apoptosis in human A498 cells assessed as late apoptotic cells at 0.5 uM after 36 hrs by AnnexinV/FITC-propidium iodide staining-based flow cytometry (reference value: 9.6%); format: functional
In short: (§1)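 Flow cytometry with annexin V-FITC/PI double labeling of A498 cells treated for 12, 24, 36 or 48 h; untreated cells served as the 0 h control. Stained in binding buffer for 15 min at room temperature in the dark, with more binding buffer added just before analysis. Annexin V+/PI− (Q4) counted as early apoptotic and annexin V+/PI+ (Q2) as late apoptotic.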

SK-OV-3 = test: Cytotoxicity against human SKOV3 cells after 48 hrs by sulforhodamine B assay; format: functional; details: SK-OV-3, 48 h
A498 [8] = test: Cytotoxicity against human A498 cells after 48 hrs by sulforhodamine B assay; format: functional; details: A498, 48 h
PC-3 = test: Cytotoxicity against human PC3 cells after 48 hrs by sulforhodamine B assay; format: functional; details: PC-3, 48 h
CAKI-1 = test: Cytotoxicity against human Caki1 cells after 48 hrs by sulforhodamine B assay; format: functional; details: CAKI-1, 48 h
A498 [9] = test: Cytotoxicity against human A498 cells assessed as reduction in cell viability at 0.25 uM after 48 hrs by MTT assay relative to control; format: functional
COLO 205 = test: Cytotoxicity against human COLO205 cells after 48 hrs by sulforhodamine B assay; format: functional; details: COLO 205, 48 h
A498 [10] = test: Cytotoxicity against human A498 cells assessed as cell rounding at 0.5 uM after 24 hrs by phase contrast microscopy; format: functional, cell-based
In short: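 A498 cells were plated at 5 × 10⁵ per well and exposed to 0.5 µM for 24 h. Cell rounding and shrinkage were scored by microscopy against untreated control cells.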

[11] = Cytotoxicity against human H460 cells after 48 hrs by MTT assay; format: functional, cell-based; details: NCI-H460, 48 h
In short: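 Cells were treated with a range of concentrations for 48 h. Viability was read by MTT: formazan was dissolved in DMSO and absorbance read at 570 nm. Untreated or 0.1% DMSO cells served as control. Data are mean from three independent experiments. HL-60, H460 and COLO 205 were kept in RPMI-1640 with 10% FBS and penicillin/streptomycin.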

A498 [12] = test: Cell cycle arrest in human A498 cells assessed as accumulation at G0/G1 phase at 0.5 uM after 24 hrs by propidium iodide staining-based flow cytometry (reference value: 78.70 +/- 0.02%); format: functional
A498 [13] = test: Induction of apoptosis in human A498 cells assessed as early apoptotic cells at 0.5 uM after 12 hrs by AnnexinV/FITC-propidium iodide staining-based flow cytometry (reference value: 3.9%); format: functional
A498 [14] = test: Induction of apoptosis in human A498 cells assessed as late apoptotic cells at 0.5 uM after 24 hrs by AnnexinV/FITC-propidium iodide staining-based flow cytometry (reference value: 9.6%); format: functional; in short: as §1
[15] = read-out: pLC50 (the source's name) (converted)

With `OCc1ccc(Cn2c3ccccc3c3oc(CO)cc32)o1` the Activity (A498 [1]) was 0.91%, the GI50 (NCI-H23) was over 100 µM and the CC50 (NCI-H23; [15]) was over 100 µM. For the same compound, the TGI (NCI-H23; read-out: pTGI) was over 100 µM, the GI50 (SK-MEL-5) was over 100 µM and the CC50 (SK-MEL-5; [15]) was over 100 µM. The TGI (SK-MEL-5; read-out: pTGI) was over 100 µM, the Activity (A498 [2]) was “tde” and the GI50 (HCT-15) was 87.1 µM. The CC50 (HCT-15; [15]) was over 100 µM, the TGI (HCT-15; read-out: pTGI) was over 100 µM and the GI50 (OVCAR-5) was 0.331 µM. For the same compound, the TGI (OVCAR-5; read-out: pTGI (converted)) was 1.2 µM, the GI50 (SW-620) was over 100 µM and the CC50 (SW-620; [15]) was over 100 µM. The TGI (SW-620; read-out: pTGI) was over 100 µM, the GI50 (MOLT-4) was 77.6 µM and the CC50 (MOLT-4; [15]) was over 100 µM. For the same compound, the TGI (MOLT-4; read-out: pTGI) was over 100 µM, the GI50 (SNB-19) was over 100 µM and the CC50 (SNB-19; [15]) was over 100 µM. For the same compound, the TGI (SNB-19; read-out: pTGI) was over 100 µM, the Activity (A498 [3]) was 15.98% and the IC50 (Detroit 551) was over 50 µM. It also gave a GI50 [4] of 24 µM, a CC50 [4, 15] of over 100 µM and a TGI ([4]; read-out: pTGI) of over 100 µM. It also gave an inhibition in vivo at 60 mg/kg/day (A498 [5]) of 80%, a GI50 (NCI-H226) of 0.224 µM and a TGI (NCI-H226; read-out: pTGI (converted)) of 0.55 µM. The GI50 (HT-29) was 41.7 µM, the CC50 (HT-29; [15]) was over 100 µM and the TGI (HT-29; read-out: pTGI) was over 100 µM. For the same compound, the GI50 (T47D) was 1.62 µM, the CC50 (T47D; [15]) was over 100 µM and the TGI (T47D; read-out: pTGI) was over 100 µM. For the same compound, the Activity (A498 [6]) was “Dose-dependent effect”, the IC50 (A498 [6]; A498, 48 h) was 0.21 µM and the GI50 (Hs-578T) was over 100 µM. For the same compound, the CC50 (Hs-578T; [15]) was over 100 µM, the TGI (Hs-578T; read-out: pTGI) was over 100 µM and the Activity (A498 [7]) was 20.3%. The GI50 (SK-OV-3) was over 100 µM, the CC50 (SK-OV-3; [15]) was over 100 µM and the TGI (SK-OV-3; read-out: pTGI) was over 100 µM. The GI50 (A498 [8]) was 0.141 µM, the CC50 (A498 [8]; read-out: pLC50 (converted)) was 0.661 µM and the TGI (A498 [8]; read-out: pTGI (converted)) was 0.302 µM. For the same compound, the GI50 (PC-3) was 55 µM, the CC50 (PC-3; [15]) was over 100 µM and the TGI (PC-3; read-out: pTGI) was over 100 µM. The GI50 (CAKI-1) was 51.3 µM, the CC50 (CAKI-1; [15]) was over 100 µM and the TGI (CAKI-1; read-out: pTGI) was over 100 µM. For the same compound, the Activity (A498 [9]) was 39.5%, the GI50 (COLO 205) was 61.7 µM and the CC50 (COLO 205; [15]) was over 100 µM. For the same compound, the TGI (COLO 205; read-out: pTGI) was over 100 µM, the Activity (A498 [10]) was “Active” and the IC50 [11] was 74.1 µM. For the same compound, the Activity (A498 [12]) was 72.65%, the Activity (A498 [13]) was 5% and the Activity (A498 [14]) was 15.6%.
